# Assays:
# [1] = Volume of distribution at steady state in Sprague-Dawley rat at 1 mg/kg, iv by HPLC-MS/MS analysis; type: ADME, organism-based; settings: in vivo, read-out: Vdss
# In short: (§1)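 Male Sprague-Dawley rats, 330–380 g, 9–10 weeks old, n = 3, jugular-cannulated 1 day ahead and fasted. Dosed iv 1.0 mg/kg or orally 5.0 mg/kg. Cannula blood was drawn at 0, 2, 5 (iv only), 15, 30 min and 1, 2, 4, 6, 8, 24 h. Plasma was assayed by HPLC-MS/MS, with non-compartmental analysis. The iv vehicle was DMA/propylene glycol (20/80, v/v).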
# [2] = Volume of distribution at steady state in Beagle dog at 0.1 mg/kg, iv by HPLC-MS/MS analysis; type: ADME, organism-based, Canis lupus familiaris; settings: in vivo, read-out: Vdss
# In short: (§2)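 Male Beagle dogs, 9–10 months old, n = 3, dosed iv 0.1 mg/kg or orally 0.5 mg/kg. Blood was drawn at 0, 2, 5 (iv only), 15, 30 min and 1, 2, 4, 6, 8, 24 h and kept on ice. Plasma was assayed by HPLC-MS/MS, with non-compartmental analysis. The iv formulation was a solution in DMA/propylene glycol (20/80, v/v).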
# [3] = Half life in Sprague-Dawley rat at 5 mg/kg, po by HPLC-MS/MS analysis; type: ADME, organism-based; settings: in vivo; in short: as §1
# [4] = Tmax in Sprague-Dawley rat at 5 mg/kg, po by HPLC-MS/MS analysis; type: ADME, organism-based; settings: in vivo; in short: as §1
# [5] = Cmax in Sprague-Dawley rat at 5 mg/kg, po by HPLC-MS/MS analysis; type: ADME, organism-based; set-up: dose 5 mg/kg, route oral; settings: in vivo; in short: as §1
# [6] = AUC in Beagle dog at 0.5 mg/kg, po by HPLC-MS/MS analysis; type: ADME, organism-based, Canis lupus familiaris; settings: in vivo; in short: as §2
# [7] = AUC in Sprague-Dawley rat at 5 mg/kg, po by HPLC-MS/MS analysis; type: ADME, organism-based; settings: in vivo; in short: as §1
# [8] = Plasma clearance in Sprague-Dawley rat at 1 mg/kg, iv by HPLC-MS/MS analysis; type: ADME, organism-based; in short: as §1
# [9] = Cytotoxicity against human HuH7 cells assessed as reduction in cell viability by MTS assay; type: cell-based, Huh-7
# In short: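 Viability of Huh-7 cells was read by MTS assay.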
# [10] = target: T1, Nonstructural protein 5A (Hepatitis C virus) (UniProt Q5L478); experiment: Potency index, ratio of daclatasvir EC50 to test compound EC50 for inhibition of NS5A in HCV genotype 1b infected in human HuH7 replicon cells; type: cell-based; settings: Hepatitis C virus subtype 1b
# T1 sequence (whole entry): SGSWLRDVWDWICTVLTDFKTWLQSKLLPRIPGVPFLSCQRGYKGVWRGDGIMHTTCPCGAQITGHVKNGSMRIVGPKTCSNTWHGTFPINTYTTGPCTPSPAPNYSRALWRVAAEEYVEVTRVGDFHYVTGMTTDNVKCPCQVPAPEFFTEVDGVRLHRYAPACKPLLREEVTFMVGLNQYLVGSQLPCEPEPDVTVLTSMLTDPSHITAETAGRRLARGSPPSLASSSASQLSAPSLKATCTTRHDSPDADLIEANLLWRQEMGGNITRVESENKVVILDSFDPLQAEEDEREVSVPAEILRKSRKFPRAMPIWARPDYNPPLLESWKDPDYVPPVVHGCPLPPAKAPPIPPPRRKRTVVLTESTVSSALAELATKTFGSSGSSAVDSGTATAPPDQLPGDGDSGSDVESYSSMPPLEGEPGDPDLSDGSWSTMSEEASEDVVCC
# [11] = Plasma clearance in Beagle dog at 0.1 mg/kg, iv by HPLC-MS/MS analysis; type: ADME, organism-based, Canis lupus familiaris; in short: as §2
# [12] = Half life in Sprague-Dawley rat at 1 mg/kg, iv by HPLC-MS/MS analysis; type: ADME, organism-based; settings: in vivo; in short: as §1
# [13] = Half life in Beagle dog at 0.1 mg/kg, iv by HPLC-MS/MS analysis; type: ADME, organism-based, Canis lupus familiaris; settings: in vivo; in short: as §2
# [14] = AUC in Sprague-Dawley rat at 1 mg/kg, iv by HPLC-MS/MS analysis; type: ADME, organism-based; settings: in vivo; in short: as §1
# [15] = AUC in Beagle dog at 0.1 mg/kg, iv by HPLC-MS/MS analysis; type: ADME, organism-based, Canis lupus familiaris; settings: in vivo; in short: as §2
# [16] = Cmax in Beagle dog at 0.5 mg/kg, po by HPLC-MS/MS analysis; type: ADME, organism-based, Canis lupus familiaris; set-up: dose 0.5 mg/kg, route oral; settings: in vivo; in short: as §2
# [17] = Tmax in Beagle dog at 0.5 mg/kg, po by HPLC-MS/MS analysis; type: ADME, organism-based, Canis lupus familiaris; settings: in vivo; in short: as §2
# [18] = Half life in Beagle dog at 0.5 mg/kg, po by HPLC-MS/MS analysis; type: ADME, organism-based, Canis lupus familiaris; settings: in vivo; in short: as §2
# [19] = Oral bioavailability in Sprague-Dawley rat at 5 mg/kg by HPLC-MS/MS analysis; type: ADME, organism-based; settings: in vivo; in short: as §1
# [20] = Oral bioavailability in Beagle dog at 0.5 mg/kg by HPLC-MS/MS analysis; type: ADME, organism-based, Canis lupus familiaris; settings: in vivo; in short: as §2
# [21] = Toxicity in Sprague-Dawley rat assessed as death at 1 mg/kg, iv; type: organism-based; settings: in vivo
# In short: (§3)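 Male Sprague-Dawley rats, 330–380 g, 9–10 weeks old, n = 3, were quarantined 1 week and jugular-cannulated 1 day before dosing. They were fasted, then given a single intravenous (1.0 mg/kg; DMA/propylene glycol 20/80, v/v) or oral (5.0 mg/kg) dose. Deaths, body weight and clinical observations were monitored with blood sampling through 24 h.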
# [22] = Toxicity in Beagle dog assessed as death at 0.1 mg/kg, iv; type: organism-based, Canis lupus familiaris; settings: in vivo
# In short: (§4)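 Male Beagle dogs, 9–10 months old, n = 3, were given a single intravenous (0.1 mg/kg) or oral (0.5 mg/kg) dose. The intravenous solution was in DMA/propylene glycol (20/80, v/v). Dose volume was set by pre-dose body weight. Blood was sampled up to 24 h. Deaths, body weight and clinical observations were recorded during the pharmacokinetic study.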
# [23] = Toxicity in Sprague-Dawley rat assessed as effect on body weight at 1 mg/kg, iv; type: organism-based; settings: in vivo; in short: as §3
# [24] = Toxicity in Beagle dog assessed as effect on clinical observations at 0.5 mg/kg, po; type: organism-based, Canis lupus familiaris; settings: in vivo; in short: as §4
# [25] = Toxicity in Beagle dog assessed as effect on body weight at 0.5 mg/kg, po; type: organism-based, Canis lupus familiaris; settings: in vivo; in short: as §4
# [26] = Toxicity in Beagle dog assessed as death at 0.5 mg/kg, po; type: organism-based, Canis lupus familiaris; settings: in vivo; in short: as §4
# [27] = Toxicity in Sprague-Dawley rat assessed as death at 5 mg/kg, po; type: organism-based; settings: in vivo; in short: as §3
# [28] = Toxicity in Sprague-Dawley rat assessed as effect on body weight at 5 mg/kg, po; type: organism-based; settings: in vivo; in short: as §3
# [29] = Toxicity in Sprague-Dawley rat assessed as effect on clinical observations at 5 mg/kg, po; type: organism-based; settings: in vivo; in short: as §3
# [30] = Toxicity in Beagle dog assessed as effect on body weight at 0.1 mg/kg, iv; type: organism-based, Canis lupus familiaris; settings: in vivo; in short: as §4
# [31] = Toxicity in Sprague-Dawley rat assessed as effect on clinical observations at 1 mg/kg, iv; type: organism-based; settings: in vivo; in short: as §3
# [32] = Toxicity in Beagle dog assessed as effect on clinical observations at 0.1 mg/kg, iv; type: organism-based, Canis lupus familiaris; settings: in vivo; in short: as §4
smiles,measurement,setting,value
O=C(N[C@@H](C(=O)N1CCC[C@H]1c1ncc(-c2ccc(-c3ccc(-c4cnc([C@@H]5CCCN5C(=O)[C@H](NC(=O)C5CC5)c5ccccc5)s4)cc3)cc2)s1)c1ccccc1)C1CC1,Vd,[1],1.3 L/kg
same,Vd,[2],1.6 L/kg
same,half-life,[3],20.4 h
same,Tmax,[4],3.3 h
same,Cmax,[5],305 ng/mL
same,AUC,[6],1620 ng·h/mL
same,AUC,[7],14500 ng·h/mL
same,clearance,[8],1.1 mL/min/kg
same,CC50,[9],> 50 µM
same,Ratio EC50,[10],3
same,clearance,[11],1.3 mL/min/kg
same,half-life,[12],18.3 h
same,half-life,[13],19.2 h
same,AUC,[14],16300 ng·h/mL
same,AUC,[15],1390 ng·h/mL
same,Cmax,[16],94.9 ng/mL
same,Tmax,[17],2.5 h
same,half-life,[18],21.4 h
same,bioavailability,[19],22%
same,bioavailability,[20],23.3%
same,Activity,[21],Non-Toxic
same,Activity,[22],Non-Toxic
same,Activity,[23],Non-Toxic
same,Activity,[24],Non-Toxic
same,Activity,[25],Non-Toxic
same,Activity,[26],Non-Toxic
same,Activity,[27],Non-Toxic
same,Activity,[28],Non-Toxic
same,Activity,[29],Non-Toxic
same,Activity,[30],Non-Toxic
same,Activity,[31],Non-Toxic
same,Activity,[32],Non-Toxic

# From ChEMBL document CHEMBL4387700, “A novel, potent, and orally bioavailable thiazole HCV NS5A inhibitor for the treatment of hepatitis C virus” (Eur J Med Chem, 2019)
